# Laboratory results from article PMC3778312 (British Journal of Cancer, 2013).
# How the values were obtained:
# [1] = Docetaxel plasma pharmacokinetics in patients; assay type: in vivo; settings: human
# [2] = Phase 1 safety monitoring of PX-866 with docetaxel; assay type: in vivo, human
# Procedure, shortened: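 Open-label dose escalation in cohorts of 6–9 patients at 4, 6 or 8 mg oral daily test compound plus docetaxel 75 mg m−2 IV every 21 days, with dexamethasone premedication. All patients receiving ≥1 dose had vital signs, labs and exams; AEs were graded by NCI CTCAE v4.02. DLTs included related grade ≥3 events, febrile grade 3/4 neutropenia, platelets <25 000 per μl and ANC <500 per μl for >7 days.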
# NSCLC = settings: ref Roberts et al, 2004, Horstmann et al, 2005, Schuette et al; cited from earlier work
# [3] = plasma, intravenous, 75 mg m^-2
smiles,measurement,setting,value
CC(=O)O[C@@]12CO[C@@H]1C[C@H](O)[C@@]1(C)C(=O)[C@H](O)C3=C(C)[C@@H](OC(=O)[C@H](O)[C@@H](NC(=O)OC(C)(C)C)c4ccccc4)C[C@@](O)([C@@H](OC(=O)c4ccccc4)[C@H]21)C3(C)C [docetaxel],exposure in the presence of PX-866,[1]; in vivo,not affected
same,AUC(0-t),"[1]; plasma, intravenous",851 ng·h/mL
same,MRT inf,"[1]; plasma, intravenous",13.9 h
same,Tmax,"[1]; plasma, intravenous",0.19 h
same,Vd,"[1]; plasma, intravenous",2690 L
same,clearance,"[1]; plasma, intravenous",2570 mL/min
same,AUC(0-t),[1]; [3],1200 ng·h/mL
same,MRT inf,[1]; [3],15.2 h
same,Tmax,[1]; [3],0.19 h
same,Vd,[1]; [3],2990 L
same,clearance,[1]; [3],2390 mL/min
same,AUC(0-inf),"[1]; plasma, intravenous, AUCINF, C2D1 (with PX-866), mean, N=35, plasma",1110 ng·h/mL
same,Cmax,"[1]; plasma, intravenous, Cmax, C2D1 (with PX-866), mean, N=35, plasma",539 ng/mL
same,half-life,"[1]; plasma, intravenous, Half-life, C2D1 (with PX-866), mean, N=35, plasma",13.1 h
same,patients requiring docetaxel dose reduction,[2]; 18 out of 43,42%
same,SAE related to docetaxel: ataxia,[2]; PX-866 with docetaxel,1 N
same,SAE related to docetaxel: febrile neutropenia,[2]; PX-866 with docetaxel,1 N
same,SAE related to docetaxel: mental status changes,[2]; PX-866 with docetaxel,1 N
same,SAE related to docetaxel: nausea,[2]; PX-866 with docetaxel,2 N
same,SAE related to docetaxel: pneumonia,[2]; PX-866 with docetaxel,1 N
same,SAE related to docetaxel: vomiting,[2]; PX-866 with docetaxel,3 N
same,"gastrointestinal disorders, docetaxel-related","[2]; PX-866 with docetaxel, 43 patients",79.1%
same,Grade 3/4 AE related to docetaxel: anaemia,"[2]; PX-866 with docetaxel, N=43",2 N
same,Grade 3/4 AE related to docetaxel: diarrhoea,"[2]; PX-866 with docetaxel, N=43",3 N
same,Grade 3/4 AE related to docetaxel: leucopenia,"[2]; PX-866 with docetaxel, N=43",4 N
same,Grade 3/4 AE related to docetaxel: nausea,"[2]; PX-866 with docetaxel, N=43",2 N
same,Grade 3/4 AE related to docetaxel: vomiting,"[2]; PX-866 with docetaxel, N=43",3 N
same,patients in whom docetaxel was discontinued due to toxicity,"[2]; after SD or better with combination, continued single-agent PX-866",eight
same,patients requiring docetaxel dose reduction due to neutropenia,[2]; of 18 with dose reduction,Fourteen
same,"PR rate, second-line docetaxel in NSCLC",NSCLC,13%
same,"PR−SD rate, second-line docetaxel in NSCLC",NSCLC,50%
